Measured values as given in ChEMBL document CHEMBL1133770, “Synthesis and antitumor activity of new benzoheterocyclic derivatives of distamycin A” (J Med Chem, 2000).
“And” between values parts separate entries of the source, which are not always exact repeats. Identical values can stand only once.

Columns and labels:
L1210 [1] = assay: Inhibition of growth in L1210 leukemia cells resistant to Tallimustine.; type: functional, cell-based; details: Mus musculus
In short: (§1)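 L1210 murine leukemia cells and their doxorubicin-resistant and tallimustine-resistant sublines were grown as stationary suspension in RPMI 1640 with 10% fetal calf serum, 2 mM L-glutamine, β-mercaptoethanol and antibiotics. Compounds were dissolved in DMSO at 1 mg/mL (stock) and diluted in medium. Exponentially growing cells were exposed continuously for 48 h, and survivors were counted electronically. IC50 (cell number reduced to 50% of untreated control) was taken from dose-response curves. Duplicate cultures were used, with vehicle controls.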

L1210 [2] = assay: Ratio between IC50 value on resistant cells and sensitive cells; type: functional, Mus musculus; parameters: reference not given here
In short: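 Murine L1210 leukemia cells, parental and doxorubicin- or tallimustine-resistant sublines, were grown in stationary suspension in RPMI 1640 with 10% FCS, 2 mM glutamine, […] and antibiotics. Exponentially growing cells were exposed continuously for 48 h to graded concentrations from a 1 mg/mL DMSO stock, and survivors were counted electronically. IC50 came from dose-response curves, with duplicate cultures and at least two repeats. RI was the IC50 on resistant cells divided by the IC50 on sensitive cells.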

L1210 [3] = assay: In vivo optimal nontoxic dose against murine L1210 leukemia cells after i.v. administration day 1 after tumor i.v. inoculation.
L1210 [4] = assay: In vitro antitumor activity evaluated against L1210 murine leukemia cell line; type: functional, cell-based; details: Mus musculus; in short: as §1
L1210 [5] = assay: In vivo median survival time of treated vs untreated mice x 100 against murine L1210 leukemia cells after iv treatment on day 1 after tumor iv transplant; type: functional, Mus musculus
[6] = Resistance index(RI) = Ratio between IC50 value on resistant cells and sensitive cells; type: functional
In short: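 L1210/DX (doxorubicin-resistant), L1210/tallimustine-resistant and parental L1210 cells grown as stationary suspension in RPMI 1640 with 10% FCS. Compounds from 1 mg/mL DMSO stock, diluted in medium. Exponentially growing cells exposed continuously for 48 h, with duplicate cultures per concentration and vehicle controls. Survivors counted electronically; IC50 taken from dose-response curves. RI = resistant-line IC50 / parental L1210 IC50.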

Estrogen receptor = Estrogen receptor (Homo sapiens, UniProt Q92731+P03372); assay: Tested for 50% inhibition of generation of Human estrogen receptor polymerase chain reaction(PCR) products; type: protein assay
L1210 [7] = assay: Inhibition of growth in L1210 leukemia cells resistant to doxorubicin(DX).; type: functional, cell-based; details: Mus musculus; in short: as §1
L1210 [8] = assay: In vivo optimal nontoxic dose against murine L1210 leukemia cells after ip treatment on day 1 after tumor ip transplant; type: functional, Mus musculus
In short: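 L1210 leukemia cells (10^5/mouse) were implanted ip or iv in female mice, 10 per group. Compounds were made fresh in 10% Tween 80/90% saline and given ip or iv on day 1 after implant, over a dose-response range. […] Toxicity was judged by gross autopsy and weight loss.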

L1210 [9] = assay: In vivo median survival time of treated vs untreated mice x 100 against murine L1210 leukemia cells after ip treatment on day 1 after tumor iv transplant; type: functional, Mus musculus

| Structure (SMILES) | IC50 (L1210 [1]) [nM] | Resistance index (L1210 [2]) | Optimal dose (L1210 [3]) [mg/kg] | IC50 (L1210 [4]) [nM] | T/C (L1210 [5]) [%] | Resistance index [6] | IC50 (Estrogen receptor) [nM] | IC50 (L1210 [7]) [nM] | Optimal dose (L1210 [8]) [mg/kg] | T/C (L1210 [9]) [%] |
| --- | --- | --- | --- | --- | --- | --- | --- | --- | --- | --- |
| Cl.Cn1cc(NC(=O)c2cc(NC(=O)c3cc(NC(=O)c4cc(NC(=O)c5ccc(N(CCCl)CCCl)cc5)cn4C)cn3C)cn2C)cc1C(=O)NCCC(=N)N | 1.2 | 19 | 0.4 |  |  |  |  |  |  |  |
| C=C(Br)C(=O)Nc1cc(C(=O)Nc2cc(C(=O)Nc3cc(C(=O)NCCC(=N)N)n(C)c3)n(C)c2)n(C)c1.Cl | 1.2 | 68 and 156 |  |  |  |  |  |  |  |  |
| Cl.Cn1cc(NC(=O)c2cc(NC(=O)c3cc(NC(=O)c4cc5cc(NC(=O)c6ccc(N(CCCl)CCCl)cc6)ccc5n4C)cn3C)cn2C)cc1C(=O)NCCC(=N)N | 1.2 |  | 25 | 61.7 | 183 | 6.8 and 19 | 5 | 0.42 |  |  |
| Cl.Cn1cc(NC(=O)c2cc(NC(=O)c3cc(NC(=O)/C=C/c4ccc(N(CCCl)CCCl)cc4)cn3C)cn2C)cc1C(=O)NCCC(=N)N |  |  | 6.2 |  | 267 |  |  |  |  |  |
| C=C(Br)C(=O)Nc1ccc2c(c1)cc(C(=O)Nc1cc(C(=O)Nc3cc(C(=O)Nc4cc(C(=O)NCCC(=N)N)n(C)c4)n(C)c3)n(C)c1)n2C.Cl | 150 |  | 6.2 | 2.4 | 192 |  |  | 43 |  |  |
| Cl.Cn1cc(NC(=O)c2cc(NC(=O)c3cc(NC(=O)c4ccc(N(CCCl)CCCl)cc4)cn3C)cn2C)cc1C(=O)NCCC(=N)N [TALLIMUSTINE CHLORIDE] |  |  | 3.1 |  | 133 |  |  |  | 3.1 |  |
| Cl.Cn1cc(NC(=O)c2cc(NC(=O)c3cc(NC(=O)c4cc5cc(N(CCCl)CCCl)ccc5o4)cn3C)cn2C)cc1C(=O)NCCC(=N)N | 1.2 | 6.8 and 19 | 0.39 | 3.7 | 200 |  | 3 | 0.42 |  |  |
| Cl.Cn1cc(NC(=O)c2cc(NC(=O)c3cc(NC(=O)c4nc5cc(NC(=O)c6ccc(N(CCCl)CCCl)cc6)ccc5[nH]4)cn3C)cn2C)cc1C(=O)NCCC(=N)N | 1.2 | 6.8 and 19 |  | 1420 |  |  | 5 | 0.42 |  |  |
| C=C(Br)C(=O)Nc1ccc2oc(C(=O)Nc3cc(C(=O)Nc4cc(C(=O)Nc5cc(C(=O)NCCC(=N)N)n(C)c5)n(C)c4)n(C)c3)cc2c1.Cl | 210 |  | 0.78 | 6.1 | 117 |  |  | 39 |  |  |
| C=C(Br)C(=O)Nc1cc(C(=O)Nc2cc(C(=O)Nc3cc(C(=O)Nc4cc(C(=O)NCCC(=N)N)n(C)c4)n(C)c3)n(C)c2)n(C)n1.Cl |  |  |  | 13.3 |  |  |  | 0.42 | 6.2 | 200 |
| Cl.Cn1cc(NC(=O)c2cc(NC(=O)c3cc(NC(=O)c4nc(NC(=O)c5ccc(N(CCCl)CCCl)cc5)cn4C)cn3C)cn2C)cc1C(=O)NCCC(=N)N | 5 | 2 and 2.1 |  | 2370 |  |  |  | 0.42 |  | 125 |
| Cl.Cn1cc(NC(=O)c2cc(NC(=O)c3cc(NC(=O)c4cc5cc(NC(=O)c6ccc(N(CCCl)CCCl)cc6)ccc5o4)cn3C)cn2C)cc1C(=O)NCCC(=N)N | 1.2 | 6.8 and 19 | 6.2 | 43.5 | 150 |  |  | 0.42 |  |  |
| Cl.Cn1cc(NC(=O)c2cc(NC(=O)c3cc(N(CCCl)CCCl)cn3C)cn2C)cc1C(=O)NCCC(=N)N |  |  | 0.78 | 3.9 | 117 |  |  |  | 1.6 | 138 |
| Cl.Cn1cc(NC(=O)c2cc(NC(=O)c3cc(NC(=O)c4cc(NC(=O)c5ccc(N(CCCl)CCCl)cc5)nn4C)cn3C)cn2C)cc1C(=O)NCCC(=N)N | 10.4 | 326.2 and 302.3 |  | 34.5 |  |  |  | 0.42 | 3.1 | 144 |
| Cl.Cn1cc(NC(=O)c2cc(NC(=O)c3cc(NC(=O)c4cc5cc(NC(=O)c6ccc(N(CCCl)CCCl)cc6)ccc5[nH]4)cn3C)cn2C)cc1C(=O)NCCC(=N)N | 0.88 | 5.7 and 9.2 | 3.1 | 95.3 | 163 |  | 7.5 | 0.54 |  |  |
| Cn1cc(NC(=O)c2cc(NC(=O)c3cc(NC(=O)c4cc(NC=O)cn4C)cn3C)cn2C)cc1C(=O)NCCC(=N)N | 1.2 |  |  |  |  |  |  | 0.42 |  |  |
| C=C(Br)C(=O)Nc1cn(C)c(C(=O)Nc2cc(C(=O)Nc3cc(C(=O)Nc4cc(C(=O)NCCC(=N)N)n(C)c4)n(C)c3)n(C)c2)n1.Cl | 1.2 | 15.5 and 13.9 |  | 46.9 |  |  |  | 0.42 | 6.2 | 163 |
| C=C(Br)C(=O)Nc1ccc2c(c1)cc(C(=O)Nc1cc(C(=O)Nc3cc(C(=O)NCCC(=N)N)n(C)c3)n(C)c1)n2C.Cl | 150 |  | 3.1 | 15.3 | 133 |  |  | 41 |  |  |
| C=C(Br)C(=O)Nc1ccc2[nH]c(C(=O)Nc3cc(C(=O)Nc4cc(C(=O)Nc5cc(C(=O)NCCC(=N)N)n(C)c5)n(C)c4)n(C)c3)cc2c1.Cl | 140 |  | 12.5 | 4.1 | 213 |  |  | 36 |  |  |
| C=C(Br)C(=O)Nc1cc(C(=O)Nc2cc(C(=O)Nc3cc(C(=O)Nc4cc(C(=O)NCCC(=N)N)n(C)c4)n(C)c3)n(C)c2)n(C)c1.Cl |  |  | 1.6 |  | 200 |  |  | 0.42 | 3.1 | 725 |
| Cn1cc(NC(=O)c2cc(NC(=O)c3cc(NC=O)cn3C)cn2C)cc1C(=O)NCCC(=N)N [STALLIMYCIN] | 142000 |  |  | 10100 |  |  | 20 | 459000 |  |  |
| Cl.Cn1cc(NC(=O)c2cc(NC(=O)c3cc(NC(=O)c4cc5cc(N(CCCl)CCCl)ccc5[nH]4)cn3C)cn2C)cc1C(=O)NCCC(=N)N | 1.2 | 6.8 and 19 | 0.39 | 8 | 174 |  | 1 | 0.42 |  |  |
| Cl.Cn1cc(NC(=O)c2cc(NC(=O)c3cc(NC(=O)c4cc(N(CCCl)CCCl)cn4C)cn3C)cn2C)cc1C(=O)NCCC(=N)N |  |  | 0.39 | 0.081 | 133 |  |  |  | 0.39 | 188 |
| Cl.Cn1cc(NC(=O)c2cc(NC(=O)c3cc(NC(=O)c4cc5cc(N(CCCl)CCCl)ccc5n4C)cn3C)cn2C)cc1C(=O)NCCC(=N)N | 1.2 | 6.8 and 19 | 1.6 | 14.7 | 457 |  | 1 | 0.42 |  |  |
